Assay results from ChEMBL document CHEMBL4184106, “Discovering alkylamide derivatives of bexarotene as new therapeutic agents against triple-negative breast cancer” (Bioorg Med Chem Lett, 2018).
Active and inactive are the calls of the source. No cut-off for these calls is given here.

Columns and labels:
MDA-MB-231 [1] = assay: Induction of apoptosis in human MDA-MB-231 cells assessed as ratio of cleaved caspase-9 to beta-actin level at 5 uM by western blot analysis (reference value: 1); type: functional
MDA-MB-231 [2] = assay: Effect on epithelial-mesenchymal transition in human MDA-MB-231 cells assessed as ratio of slug to beta-actin level at 5 uM by Western blot analysis (reference value: 1); type: functional
MCF7 [3] = assay: Down regulation of KLF4 expression in human MCF7 cells at 5 uM by Western blot analysis; type: functional
In short: (§1)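 MCF-7 cells were treated and lysates probed by Western blot for CSC-related markers, with β-actin as loading control. Band densitometry was normalized to DMSO-treated samples.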

MDA-MB-231 [4] = assay: Induction of apoptosis in nuclear fractions of human MDA-MB-231 cells assessed as ratio of PARP to beta-actin level at 5 uM by western blot analysis (reference value: 1); type: functional
BT-549 [5] = assay: Inhibition of mammosphere formation in human BT549 cells assessed as ratio of KLF4 to beta actin level at 5 uM by Western blot analysis (Rvb= 1); type: functional
MCF7 [6] = assay: Down regulation of c-Myc expression in human MCF7 cells at 5 uM by Western blot analysis; type: functional; in short: as §1
MDA-MB-231 [7] = assay: Inhibition of mammosphere formation in human MDA-MB-231 cells assessed as ratio of C-Myc to beta actin level at 5 uM by Western blot analysis (Rvb= 1); type: functional
In short: (§2)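 Post-treatment cell lysates were probed by Western blot for CSC markers, with β-actin as the loading control. Band densitometry was normalized to DMSO-treated samples.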

MDA-MB-231 [8] = assay: Induction of apoptosis in nuclear fractions of human MDA-MB-231 cells assessed as ratio of cleaved PARP to beta-actin level at 5 uM by western blot analysis (reference value: 1); type: functional
BT-549 [9] = assay: Cytotoxicity against human BT549 cells assessed as reduction in cell viability by MTT assay; type: functional, cell-based
BT-549 [10] = assay: Induction of apoptosis in nuclear fractions of human BT549 cells assessed as ratio of PARP to beta-actin level at 5 uM by western blot analysis (reference value: 1); type: functional
MCF-10A [11] = assay: Induction of apoptosis in human MCF10A cells assessed as ratio of cleaved caspase-8 to beta-actin level at 5 uM by western blot analysis (reference value: 1); type: cell-based
MCF-10A [12] = assay: Induction of apoptosis in human MCF10A cells assessed as ratio of cleaved caspase-9 to beta-actin level at 5 uM by western blot analysis (reference value: 1); type: cell-based
MDA-MB-231 [13] = assay: Down regulation of KLF4 expression in human MDA-MB-231 cells at 5 uM by Western blot analysis; type: functional
BT-549 [14] = assay: Effect on epithelial-mesenchymal transition in human BT549 cells assessed as ratio of vimentin to beta-actin level at 5 uM by Western blot analysis (reference value: 1); type: functional
MDA-MB-231 [15] = assay: Inhibition of mammosphere formation in human MDA-MB-231 cells assessed as ratio of KLF4 to beta actin level at 5 uM by Western blot analysis (Rvb= 1); type: functional; in short: as §2
BT-549 [16] = assay: Effect on epithelial-mesenchymal transition in human BT549 cells assessed as ratio of E-cadherin to beta-actin level at 5 uM by Western blot analysis (reference value: 1); type: functional
MCF7 [17] = assay: Induction of apoptosis in human MCF7 cells assessed as ratio of cleaved caspase-8 to beta-actin level at 5 uM by western blot analysis (reference value: 1); type: functional
MDA-MB-231 [18] = assay: Effect on epithelial-mesenchymal transition in human MDA-MB-231 cells assessed as ratio of E-cadherin to beta-actin level at 5 uM by Western blot analysis (reference value: 1); type: functional
MCF7 [19] = assay: Down regulation of Sox-2 expression in human MCF7 cells at 5 uM by Western blot analysis; type: functional; in short: as §1
BT-549 [20] = assay: Induction of apoptosis in human BT549 cells assessed as ratio of cleaved caspase-8 to beta-actin level at 5 uM by western blot analysis (reference value: 1); type: functional
MCF7 [21] = assay: Inhibition of mammosphere formation in human MCF7 cells at 2 uM after 7 days by microscopic method; type: functional, cell-based
In short: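 MCF-7 cells were grown under mammosphere-forming conditions with compound. Spheres 60 μm or larger were counted for quantitation.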

BT-549 [22] = assay: Induction of apoptosis in nuclear fractions of human BT549 cells assessed as ratio of cleaved PARP to beta-actin level at 5 uM by western blot analysis (reference value: 1); type: functional
MDA-MB-231 [23] = assay: Effect on beta-catenin translocation in nuclear fraction of human MDA-MB-231 cells assessed as ratio of beta-catenin to beta-actin level at 5 uM by Western blot analysis (reference value: 1); type: functional
MDA-MB-231 [24] = assay: Effect on epithelial-mesenchymal transition in human MDA-MB-231 cells assessed as ratio of vimentin to beta-actin level at 5 uM by Western blot analysis (reference value: 1); type: functional
MDA-MB-231 [25] = assay: Anti-migratory activity against human MDA-MB-231 cells assessed as reduction in wound closure at 2 uM up to 24 hrs by wound-healing assay; type: functional, cell-based
In short: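 MDA-MB-231 monolayer was scratched to make a wound gap. Cells were treated alongside a DMSO vehicle control, and migration into the gap was imaged at 24 h.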

MCF7 [26] = assay: Inhibition of colony formation in human MCF7 cells at 5 uM supplemented with fresh medium containing compound every 3 to 4 days for 7 days by crystal violet staining based adherent cell colony-forming assay; type: functional
In short: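 MCF-7 cells were plated for adherent colony formation and treated for 7 days. Colonies were counted at the end of treatment and normalized to untreated samples.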

MDA-MB-231 [27] = assay: Cytotoxicity against human MDA-MB-231 cells assessed as reduction in cell viability by MTT assay; type: functional, cell-based
MCF7 [28] = assay: Induction of apoptosis in human MCF7 cells assessed as ratio of cleaved caspase-9 to beta-actin level at 5 uM by western blot analysis (reference value: 1); type: functional
BT-549 [29] = assay: Effect on beta-catenin translocation in nuclear fraction of human BT549 cells assessed as ratio of beta-catenin to beta-actin level at 5 uM by Western blot analysis (reference value: 1); type: functional
BT-549 [30] = assay: Induction of apoptosis in human BT549 cells assessed as ratio of cleaved caspase-3 to beta-actin level at 5 uM by western blot analysis (reference value: 1); type: functional
MCF-10A [31] = assay: Induction of apoptosis in human MCF10A cells assessed as ratio of cleaved caspase-3 to beta-actin level at 5 uM by western blot analysis (reference value: 1); type: cell-based
MDA-MB-231 [32] = assay: Induction of apoptosis in human MDA-MB-231 cells assessed as ratio of cleaved caspase-8 to beta-actin level at 5 uM by western blot analysis (reference value: 1); type: functional
MCF7 [33] = assay: Inhibition of mammosphere formation in human MCF7 cells assessed as ratio of Oct4A to beta actin level at 5 uM by Western blot analysis (Rvb= 1); type: functional; in short: as §2
MCF7 [34] = assay: Induction of apoptosis in human MCF7 cells assessed as ratio of cleaved caspase-3 to beta-actin level at 5 uM by western blot analysis (reference value: 1); type: functional
MDA-MB-231 [35] = assay: Induction of apoptosis in human MDA-MB-231 cells assessed as ratio of cleaved caspase-3 to beta-actin level at 5 uM by western blot analysis (reference value: 1); type: functional

`C=C(c1ccc(C(=O)NCCN2CCCC2)cc1)c1cc2c(cc1C)C(C)(C)CCC2(C)C` was tested, and the Ratio (MDA-MB-231 [1]) was 1.7, the Ratio (MDA-MB-231 [2]) was 1 and the Activity (MCF7 [3]) was 10 - 30%. For the same molecule, the Ratio (MDA-MB-231 [4]) was 0.9, the Ratio (BT-549 [5]) was 0.8 and the Activity (MCF7 [6]) was 10 - 30%. The Ratio (MDA-MB-231 [7]) was 1.1, the Ratio (MDA-MB-231 [8]) was 1.5 and the EC50 (BT-549 [9]) was less than 10 µM. For the same molecule, the Ratio (BT-549 [10]) was 0.9, the Ratio (MCF-10A [11]) was 1 and the Ratio (MCF-10A [12]) was 1. The Activity (MDA-MB-231 [13]) was 50%, the Ratio (BT-549 [14]) was 1 and the Ratio (MDA-MB-231 [15]) was 0.5. The Ratio (BT-549 [16]) was 6.3, the Ratio (MCF7 [17]) was 1 and the Ratio (MDA-MB-231 [18]) was 6.2. For the same molecule, the Activity (MCF7 [19]) was 60%, the Ratio (BT-549 [20]) was 1 and the inhibition (MCF7 [21]) was “Active”. For the same molecule, the Ratio (BT-549 [22]) was 2.5, the Ratio (MDA-MB-231 [23]) was 0.4 and the Ratio (MDA-MB-231 [24]) was 0.3. The Activity (MDA-MB-231 [25]) was “Active”, the “inhibition (INH)” value (MCF7 [26]) was 80% and the EC50 (MDA-MB-231 [27]) was less than 10 µM. It also gave a Ratio (MCF7 [28]) of 1.2, a Ratio (BT-549 [29]) of 0.5 and a Ratio (BT-549 [30]) of 2.1. The Ratio (MCF-10A [31]) was 1, the Ratio (MDA-MB-231 [32]) was 3.7 and the Ratio (MCF7 [33]) was 1.1. For the same molecule, the Ratio (MCF7 [34]) was 1 and the Ratio (MDA-MB-231 [35]) was 3.4.
